Legend:
[1] = target: Coagulation factor X (Homo sapiens, UniProt P00742); experiment: Inhibition of human factor 10a
In short: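 Human FXa was preincubated with compound in DMSO; 3 mM chromogenic substrate (stock) was added for 10 min at 37 °C. Inhibition was computed against DMSO control, with IC50 from least-squares regression; duplicate means.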

[2] = tested on: Plasma; experiment: Anticoagulant potency in human plasma assessed as concentration required to double prothrombin time after 4 mins; type: functional
In short: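 Human normal plasma was preincubated with compound in DMSO at 37 °C for 4 min. Clotting was started with thromboplastin and PT was timed on an automatic coagulometer. Prolongation was referenced to DMSO vehicle, and PT2 (clotting-time doubling concentration) was obtained from a least-squares regression line. Duplicate measurements, averaged.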

[3] = target: CYP3A4 (Homo sapiens, UniProt P08684); experiment: Inhibition of human CYP3A4 at 1 uM by spectrofluorimeter; type: ADME
In short: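 Microsomes from CYP3A4-expressing insect cells were incubated with 40 µM 7-benzyloxyquinoline and 1 µM test compound. Metabolite formed was quantified with a spectrofluorometer.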

[4] = tested on: Plasma; experiment: Anticoagulant potency in mouse plasma assessed as concentration required to double prothrombin time after 4 mins; type: functional
[5] = tested on: Mus musculus; experiment: Ex vivo anticoagulant potency in ICR mouse blood at 30 mg/kg, po after 1 hr expressed as ratio of prothrombin time in drug treated animal to control; type: functional
In short: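 Male ICR mice (30-35 g), fasted >12 h, received compound orally at 30 mg/kg as a suspension in 0.5% methylcellulose; controls got vehicle alone (n = 3-5). Aortic blood was taken at 1 h under pentobarbital into 3.8% citrate (9:1). Platelet-poor plasma (1000g, 10 min) was preincubated 4 min at 37 °C, then thromboplastin added. Clotting time expressed as ratio versus control.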

[6] = tested on: Cynomolgus monkey; experiment: Ex vivo anticoagulant potency in cynomolgus monkey blood assessed as prothrombin time prolongation at 3 mg/kg, po after 1 hr; type: functional, Macaca fascicularis
In short: (§1)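 Male cynomolgus monkeys (3.5-4 kg), fasted >12 h, n = 3, given 3 mg/kg orally. Femoral vein blood was drawn into 3.8% citrate (9:1) at intervals, spun at 1000g for 10 min to platelet-poor plasma, and PT measured with thromboplastin on a coagulometer. Results are % of basal value, mean ± SEM.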

[7] = Mean residence time in cynomolgus monkey at 1 mg/kg, po; type: ADME, organism-based, Macaca fascicularis; design: dose 1 mg/kg, route oral; details: in vivo
In short: (§2)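 Male cynomolgus monkeys (n = 3), fasted; dosed iv (1 mg/kg in DMA/PEG400) or po (1 mg/kg, 0.5% methylcellulose suspension). Femoral vein blood drawn up to 24 h; plasma deproteinized with acetonitrile, diluted with 0.01 M ammonium formate pH 3.0, and analysed by LC/MS/MS (ODS column, positive ion turbo ionspray). Values given as mean ± SD of three determinations.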

[8] = target: Plasminogen (Homo sapiens, UniProt P00747); experiment: Inhibition of human plasmin
In short: (§3)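 Chromogenic assays at 37 °C. Final enzyme levels: thrombin 0.080 U/mL, trypsin 0.040 µg/mL, plasmin 0.040 U/mL, kallikrein 0.020 U/mL, t-PA 4000 U/mL. Compound was preincubated with enzyme in buffer for 30 min, then substrate added and p-nitroanilide release monitored continuously for 5 min at 405 nm. Ki taken from Lineweaver–Burk plots across substrate concentrations.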

[9] = tested on: Cynomolgus monkey; experiment: AUC in cynomolgus monkey at 1 mg/kg, iv; type: ADME, organism-based, Macaca fascicularis, Plasma; design: dose 1 mg/kg, route intravenous; details: in vivo; in short: as §2
[10] = target: Prothrombin (Homo sapiens, UniProt P00734); experiment: Inhibition of human thrombin; in short: as §3
[11] = Volume of distribution at steady state in cynomolgus monkey at 1 mg/kg, iv; type: ADME, organism-based, Macaca fascicularis; design: dose 1 mg/kg, route intravenous; details: in vivo, read-out: Vdss; in short: as §2
[12] = Oral bioavailability in cynomolgus monkey at 1 mg/kg; type: ADME, organism-based, Macaca fascicularis; details: in vivo; in short: as §2
[13] = tested on: Plasma; experiment: Anticoagulant potency in cynomolgus monkey plasma assessed as concentration required to double prothrombin time; type: functional, Macaca fascicularis
[14] = Tmax in cynomolgus monkey at 1 mg/kg, po; type: ADME, organism-based, Macaca fascicularis; design: dose 1 mg/kg, route oral; details: in vivo; in short: as §2
[15] = Drug concentration in cynomolgus monkey at 1 mg/kg, iv after 5 mins; type: ADME, organism-based, Macaca fascicularis; design: dose 1 mg/kg, route intravenous; details: in vivo, read-out: Activity; in short: as §2
[16] = target: Tissue-type plasminogen activator (Homo sapiens, UniProt P00750); experiment: Inhibition of human tPA; in short: as §3
[17] = tested on: Cynomolgus monkey; experiment: Ex vivo anticoagulant potency in cynomolgus monkey blood assessed as prothrombin time prolongation at 3 mg/kg, po after 8 hrs; type: functional, Macaca fascicularis; in short: as §1
[18] = Cmax in cynomolgus monkey at 1 mg/kg, po; type: ADME, organism-based, Macaca fascicularis; design: dose 1 mg/kg, route oral; details: in vivo; in short: as §2
[19] = tested on: Cynomolgus monkey; experiment: Ex vivo anticoagulant potency in cynomolgus monkey blood assessed as prothrombin time prolongation at 3 mg/kg, po after 4 hrs; type: functional, Macaca fascicularis; in short: as §1
[20] = tested on: Cynomolgus monkey; experiment: Ex vivo anticoagulant potency in cynomolgus monkey blood assessed as prothrombin time prolongation at 3 mg/kg, po after 2 hrs; type: functional, Macaca fascicularis; in short: as §1
[21] = Total clearance in cynomolgus monkey at 1 mg/kg, iv; type: ADME, organism-based, Macaca fascicularis; design: dose 1 mg/kg, route intravenous; details: in vivo; in short: as §2
[22] = AUC in cynomolgus monkey at 1 mg/kg, po; type: ADME, organism-based, Macaca fascicularis; design: dose 1 mg/kg, route oral; details: plasma; in short: as §2
[23] = tested on: Cynomolgus monkey; experiment: Ex vivo anticoagulant potency in cynomolgus monkey blood assessed as prothrombin time prolongation at 3 mg/kg, po after 0.5 hr; type: functional, Macaca fascicularis; in short: as §1
[24] = target: Plasma kallikrein (Homo sapiens, UniProt P03952); experiment: Inhibition of human kallikrein; in short: as §3
[25] = target: Trypsin (Homo sapiens, UniProt P07477+P07478+P35030); experiment: Inhibition of human trypsin; type: protein assay; in short: as §3
[26] = Mean residence time in cynomolgus monkey at 1 mg/kg, iv; type: ADME, organism-based, Macaca fascicularis; design: dose 1 mg/kg, route intravenous; details: in vivo; in short: as §2

CYP3A4, sequence (P08684 whole entry): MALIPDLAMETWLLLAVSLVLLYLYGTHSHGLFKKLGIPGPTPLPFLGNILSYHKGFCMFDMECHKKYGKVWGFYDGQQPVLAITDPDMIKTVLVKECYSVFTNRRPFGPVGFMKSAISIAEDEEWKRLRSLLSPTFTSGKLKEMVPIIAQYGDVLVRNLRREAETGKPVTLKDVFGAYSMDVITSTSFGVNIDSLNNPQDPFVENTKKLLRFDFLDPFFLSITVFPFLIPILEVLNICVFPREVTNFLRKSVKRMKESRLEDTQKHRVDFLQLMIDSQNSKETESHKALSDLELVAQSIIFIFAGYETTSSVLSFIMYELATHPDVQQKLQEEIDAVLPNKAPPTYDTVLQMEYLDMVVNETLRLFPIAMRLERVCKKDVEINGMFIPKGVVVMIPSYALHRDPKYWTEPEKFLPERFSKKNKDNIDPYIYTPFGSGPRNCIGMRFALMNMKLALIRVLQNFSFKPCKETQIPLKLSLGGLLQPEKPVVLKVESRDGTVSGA
Coagulation factor X, sequence (P00742 41-179 limits assumed): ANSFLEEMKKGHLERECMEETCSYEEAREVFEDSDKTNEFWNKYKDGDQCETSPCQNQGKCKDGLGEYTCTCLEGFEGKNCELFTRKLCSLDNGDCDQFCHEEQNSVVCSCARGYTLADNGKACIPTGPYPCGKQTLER
Coagulation factor X, sequence (P00742 235-488 limits assumed): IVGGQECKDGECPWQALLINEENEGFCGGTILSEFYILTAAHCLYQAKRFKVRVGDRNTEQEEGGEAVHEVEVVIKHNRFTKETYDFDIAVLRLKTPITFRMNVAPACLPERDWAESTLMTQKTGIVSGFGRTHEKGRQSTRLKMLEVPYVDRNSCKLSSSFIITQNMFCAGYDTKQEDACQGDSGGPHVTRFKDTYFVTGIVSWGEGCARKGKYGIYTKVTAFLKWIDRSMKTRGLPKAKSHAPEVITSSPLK
Plasminogen, sequence (P00747 97-580 limits assumed): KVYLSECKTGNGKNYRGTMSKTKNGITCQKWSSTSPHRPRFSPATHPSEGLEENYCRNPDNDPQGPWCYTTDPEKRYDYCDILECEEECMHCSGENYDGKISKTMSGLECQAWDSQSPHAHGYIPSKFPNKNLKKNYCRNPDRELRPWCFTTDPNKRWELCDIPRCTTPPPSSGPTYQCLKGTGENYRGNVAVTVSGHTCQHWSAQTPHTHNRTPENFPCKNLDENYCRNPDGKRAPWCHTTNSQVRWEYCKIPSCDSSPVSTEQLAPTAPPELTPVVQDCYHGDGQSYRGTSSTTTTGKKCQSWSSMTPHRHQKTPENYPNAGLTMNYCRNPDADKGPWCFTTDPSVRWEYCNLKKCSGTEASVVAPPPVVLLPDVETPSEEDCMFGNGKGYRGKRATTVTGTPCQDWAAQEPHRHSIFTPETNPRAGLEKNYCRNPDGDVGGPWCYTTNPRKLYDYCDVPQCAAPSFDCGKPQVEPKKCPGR
Plasminogen, sequence (P00747 581-810 limits assumed): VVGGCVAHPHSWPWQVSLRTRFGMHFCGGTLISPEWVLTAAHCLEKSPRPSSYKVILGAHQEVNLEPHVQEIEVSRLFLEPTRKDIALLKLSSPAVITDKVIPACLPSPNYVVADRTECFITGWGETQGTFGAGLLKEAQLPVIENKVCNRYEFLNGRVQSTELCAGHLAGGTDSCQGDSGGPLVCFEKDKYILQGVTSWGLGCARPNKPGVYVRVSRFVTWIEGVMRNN
Tissue-type plasminogen activator, sequence (P00750 whole entry): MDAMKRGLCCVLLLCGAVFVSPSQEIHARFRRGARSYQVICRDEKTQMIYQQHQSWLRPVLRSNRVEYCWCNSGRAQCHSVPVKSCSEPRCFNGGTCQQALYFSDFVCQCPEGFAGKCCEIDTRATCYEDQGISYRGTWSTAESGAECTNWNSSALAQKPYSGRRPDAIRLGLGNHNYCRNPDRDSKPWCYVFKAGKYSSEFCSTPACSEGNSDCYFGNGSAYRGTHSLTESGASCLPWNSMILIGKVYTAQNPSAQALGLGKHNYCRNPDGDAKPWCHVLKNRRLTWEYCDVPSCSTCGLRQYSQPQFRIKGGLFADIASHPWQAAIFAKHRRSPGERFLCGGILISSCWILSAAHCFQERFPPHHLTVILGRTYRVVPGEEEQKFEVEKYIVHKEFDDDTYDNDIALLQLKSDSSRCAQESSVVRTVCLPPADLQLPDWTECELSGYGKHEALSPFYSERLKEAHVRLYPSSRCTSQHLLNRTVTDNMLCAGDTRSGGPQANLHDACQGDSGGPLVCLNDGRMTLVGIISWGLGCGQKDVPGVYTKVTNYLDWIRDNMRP
Plasma kallikrein, sequence (P03952 20-390 limits assumed): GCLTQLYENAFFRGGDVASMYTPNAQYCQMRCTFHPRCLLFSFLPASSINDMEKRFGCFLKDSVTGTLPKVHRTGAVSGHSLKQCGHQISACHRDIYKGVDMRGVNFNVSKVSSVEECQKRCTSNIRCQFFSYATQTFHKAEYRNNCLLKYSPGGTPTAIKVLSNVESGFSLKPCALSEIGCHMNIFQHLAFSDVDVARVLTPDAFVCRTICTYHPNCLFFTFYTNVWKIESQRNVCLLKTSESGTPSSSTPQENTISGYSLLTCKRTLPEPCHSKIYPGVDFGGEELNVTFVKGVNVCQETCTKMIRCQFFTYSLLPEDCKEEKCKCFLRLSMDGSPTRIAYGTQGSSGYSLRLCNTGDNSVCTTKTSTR
Plasma kallikrein, sequence (P03952 391-638 limits assumed): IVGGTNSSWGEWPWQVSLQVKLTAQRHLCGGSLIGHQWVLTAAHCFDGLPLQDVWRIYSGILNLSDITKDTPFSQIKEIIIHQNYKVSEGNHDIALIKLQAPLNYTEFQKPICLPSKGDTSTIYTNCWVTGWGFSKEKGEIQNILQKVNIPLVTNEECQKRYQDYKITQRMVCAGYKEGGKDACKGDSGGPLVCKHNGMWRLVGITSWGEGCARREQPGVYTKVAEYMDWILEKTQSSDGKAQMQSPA

Structure (SMILES): CN(C(=O)CCS(=O)(=O)c1ccc2cc(Cl)ccc2c1)C1CCN(c2ccnc(N)c2)CC1
- IC50 [1]: 79 nM
- Activity [2]: 3.6 µM
- inhibition at 1 µM [3]: 49%

Structure (SMILES): CCOC(=O)CCN(C(=O)CCS(=O)(=O)c1ccc2cc(Cl)ccc2c1)C1CCN(c2ccncc2)CC1
- Activity [4]: 14 µM
- Ratio [5]: 1
- Activity [2]: 0.85 µM

Structure (SMILES): CN(C(=O)CCS(=O)(=O)c1ccc2cc(Cl)ccc2c1)C1CCN(c2ccncc2)CC1
- Activity [4]: 8 µM
- IC50 [1]: 50 nM
- Ratio [5]: 1.6
- Activity [2]: 1 µM
- inhibition at 1 µM [3]: 81%

Structure (SMILES): CN(C(=O)CCCS(=O)(=O)c1ccc2cc(Cl)ccc2c1)C1CCN(c2ccncc2)CC1
- IC50 [1]: 140 nM

Structure (SMILES): CN(CCS(=O)(=O)c1ccc2cc(Cl)ccc2c1)C(=O)C1CCN(c2ccncc2)CC1
- IC50 [1]: 840 nM

Structure (SMILES): CN(C(=O)CS(=O)(=O)c1ccc2cc(Cl)ccc2c1)C1CCN(c2ccncc2)CC1
- IC50 [1]: 720 nM

Structure (SMILES): CCOC(=O)CN(CCCS(=O)(=O)c1ccc2cc(Cl)ccc2c1)C(=O)C1CCN(c2ccncc2)CC1
- Activity [4]: 11 µM
- IC50 [1]: 64 nM
- Ratio [5]: 1
- Activity [2]: 1.9 µM

Structure (SMILES): O=C(C1CCN(c2ccncc2)CC1)N1CCN(S(=O)(=O)c2ccc3cc(Cl)ccc3c2)CC1
- IC50 [1]: 33 nM

Structure (SMILES): Cc1cc(N2CCC(N(C)C(=O)CCS(=O)(=O)c3cc4cc(Cl)ccc4s3)CC2)ccn1
- IC50 [1]: > 5000 nM

Structure (SMILES): NC(=O)CN(CCCS(=O)(=O)c1ccc2cc(Cl)ccc2c1)C(=O)C1CCN(c2ccncc2)CC1
- IC50 [1]: 120 nM
- Activity [2]: 2.1 µM

Structure (SMILES): CCOC(=O)CN(C(=O)CCS(=O)(=O)c1ccc2cc(Cl)ccc2c1)C1CCN(c2ccncc2)CC1
- Activity [4]: 10 µM
- IC50 [1]: 60 nM
- Ratio [5]: 1.1
- Activity [2]: 1.1 µM

Structure (SMILES): CC(=N)N1CC[C@H](Oc2ccc([C@H](Cc3ccc4ccc(C(=N)N)cc4c3)C(=O)O)cc2)C1 [DX-9065A]
- Activity [4]: 6.8 µM
- Activity [2]: 0.69 µM

Structure (SMILES): Cc1cc(N2CCC(N(C)C(=O)CCS(=O)(=O)c3ccc4cc(Cl)ccc4c3)CC2)ccn1
- Activity [6]: 133.6%
- Activity [4]: 4.8 µM
- MRT [7]: 6.6 h
- Ki [8]: > 200000 nM
- AUC [9]: 1580 ng·h/mL
- Ki [10]: 7500 nM
- Vd [11]: 3.29 L/kg
- bioavailability [12]: 66.7%
- Activity [13]: 1.1 µM
- Tmax [14]: 2 h
- concentration at 5 min [15]: 565 ng/mL
- Ki [16]: 67000 nM
- Activity [17]: 117.7%
- IC50 [1]: 61 nM
- Ki [1]: 15 nM
- Ratio [5]: 1.6
- Cmax [18]: 134 ng/mL
- Activity [19]: 144.6%
- Activity [2]: 1.6 µM
- Activity [20]: 146.9%
- inhibition at 1 µM [3]: 40%
- clearance [21]: 12.2 mL/min/kg
- AUC [22]: 1030 ng·h/mL
- Activity [23]: 142%
- Ki [24]: 3000 nM
- Ki [25]: > 200000 nM
- MRT [26]: 4.54 h

Structure (SMILES): Cc1cc(N2CCC(N(C)C(=O)CCS(=O)(=O)c3ccc4cc(Cl)ccc4c3)CC2)cc(C)n1
- Activity [4]: 4.1 µM
- Ratio [5]: 1.3
- Activity [2]: 1.6 µM
- inhibition at 1 µM [3]: 40%

Structure (SMILES): O=C(NCCCS(=O)(=O)c1ccc2cc(Cl)ccc2c1)C1CCN(c2ccncc2)CC1
- IC50 [1]: 470 nM

Structure (SMILES): Cc1cc(N2CCC(N(C)C(=O)CCS(=O)(=O)c3ccc4c(Cl)cccc4c3)CC2)ccn1
- IC50 [1]: > 5000 nM

Structure (SMILES): Cc1cc(N2CCC(N(C)C(=O)CCS(=O)(=O)c3ccc4ccc(Cl)cc4c3)CC2)ccn1
- IC50 [1]: > 5000 nM

Structure (SMILES): CN(CCCS(=O)(=O)c1ccc2cc(Cl)ccc2c1)C(=O)C1CCN(c2ccncc2)CC1
- Activity [4]: 17 µM
- Ratio [5]: 1.3
- Activity [2]: 1.7 µM

Structure (SMILES): Cc1ccc2cc(S(=O)(=O)CCC(=O)N(C)C3CCN(c4ccnc(C)c4)CC3)ccc2c1
- IC50 [1]: 720 nM

Structure (SMILES): CN(C(=O)CCS(=O)(=O)c1ccc2cc(Cl)ccc2c1)C1CCN(c2ccnc(CO)c2)CC1
- Activity [4]: 6.4 µM
- IC50 [1]: 110 nM
- Ratio [5]: 1.1
- Activity [2]: 1.5 µM
- inhibition at 1 µM [3]: 21%

Structure (SMILES): O=C(O)CN(CCCS(=O)(=O)c1ccc2cc(Cl)ccc2c1)C(=O)C1CCN(c2ccncc2)CC1
- Activity [4]: 14 µM
- IC50 [1]: 54 nM
- Ratio [5]: 1
- Activity [2]: 1.8 µM

Structure (SMILES): Cc1cc(N2CCC(N(C)C(=O)CCS(=O)(=O)c3cc4ccc(Cl)cc4s3)CC2)ccn1
- IC50 [1]: > 5000 nM

Structure (SMILES): O=C(CCS(=O)(=O)c1ccc2cc(Cl)ccc2c1)N1CCN(c2ccncc2)CC1
- IC50 [1]: 160 nM

Structure (SMILES): CC(C)N(CCCS(=O)(=O)c1ccc2cc(Cl)ccc2c1)C(=O)C1CCN(c2ccncc2)CC1
- IC50 [1]: 250 nM
- Activity [2]: 8.4 µM

Structure (SMILES): CCN(CCCS(=O)(=O)c1ccc2cc(Cl)ccc2c1)C(=O)C1CCN(c2ccncc2)CC1
- IC50 [1]: 120 nM
- Activity [2]: 3.2 µM

Structure (SMILES): NCCN(C(=O)CCS(=O)(=O)c1ccc2cc(Cl)ccc2c1)C1CCN(c2ccncc2)CC1
- Activity [4]: 8.6 µM
- IC50 [1]: 95 nM
- Ratio [5]: 1
- Activity [2]: 0.63 µM
